In ChEMBL document CHEMBL2203145, “Synthesis and structure-activity relationships of tri-substituted thiazoles as RAGE antagonists for the treatment of Alzheimer's disease” (Bioorg Med Chem Lett, 2012):

Tests used:
[1] = molecular target: Advanced glycosylation end product-specific receptor (Mus musculus) (UniProt Q62151); experiment: Antagonist activity at RAGE overexpressed in mouse bEND.3 cells assessed as inhibition of FITC-amyloid beta 42 transport across blood-brain barrier at 10 uM by fluorescence assay; type: functional, cell-based
Advanced glycosylation end product-specific receptor (Mus musculus), sequence (Q62151 whole entry): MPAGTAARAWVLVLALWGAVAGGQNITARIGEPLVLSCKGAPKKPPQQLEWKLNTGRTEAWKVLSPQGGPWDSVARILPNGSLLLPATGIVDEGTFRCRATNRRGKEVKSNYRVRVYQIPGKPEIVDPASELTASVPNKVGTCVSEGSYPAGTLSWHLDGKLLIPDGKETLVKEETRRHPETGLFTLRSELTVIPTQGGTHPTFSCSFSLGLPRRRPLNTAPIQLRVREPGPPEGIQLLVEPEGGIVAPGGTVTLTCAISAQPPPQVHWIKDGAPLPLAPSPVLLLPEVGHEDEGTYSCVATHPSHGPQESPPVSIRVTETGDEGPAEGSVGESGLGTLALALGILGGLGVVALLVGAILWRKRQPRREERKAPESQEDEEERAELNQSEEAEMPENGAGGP
In short: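 RAGE-overexpressing bEND.3 cells grown 3–4 days to confluence on inserts to form a tight-junction barrier; TEER taken as resistance minus blank-insert resistance, times insert area. Aβ transport across the monolayer measured with compound at 10 µM; reported as % inhibition.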

[2] = molecular target: T1, Advanced glycosylation end product-specific receptor (Homo sapiens, UniProt Q15109); experiment: Antagonist activity at human biotinylated RAGE assessed as inhibition of amyloid beta binding at 10 uM after 60 mins by ELISA
T1 sequence (Q15109 whole entry): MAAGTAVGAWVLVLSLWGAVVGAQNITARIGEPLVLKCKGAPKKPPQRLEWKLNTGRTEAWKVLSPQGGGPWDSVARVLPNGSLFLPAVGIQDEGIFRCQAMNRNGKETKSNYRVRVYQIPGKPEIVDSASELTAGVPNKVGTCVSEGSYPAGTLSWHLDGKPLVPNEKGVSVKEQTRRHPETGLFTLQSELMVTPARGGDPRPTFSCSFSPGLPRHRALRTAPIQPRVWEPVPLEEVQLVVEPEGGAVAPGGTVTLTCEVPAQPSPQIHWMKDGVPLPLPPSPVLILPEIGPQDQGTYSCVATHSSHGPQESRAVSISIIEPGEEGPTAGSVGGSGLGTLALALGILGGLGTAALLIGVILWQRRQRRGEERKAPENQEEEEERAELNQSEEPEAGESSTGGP
In short: (§1)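 Biotinylated protein with Aβ in BSA-containing buffer incubated on a streptavidin-coated plate for 60 min at ambient temperature, then washed with TBS-T. Bound Aβ detected with HRP-conjugated 4G8 antibody (1:1000, TBS-T with 2.5% BSA) for 60 min at ambient temperature. Developed with TMB, stopped with sulfuric acid, absorbance read at 450 nm.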

[3] = molecular target: T1, Advanced glycosylation end product-specific receptor; experiment: Antagonist activity at human biotinylated RAGE assessed as inhibition of amyloid beta binding after 60 mins by ELISA; in short: as §1
[4] = molecular target: T1, Advanced glycosylation end product-specific receptor; experiment: Antagonist activity at RAGE transfected in CHO cells assessed as inhibition of amyloid beta 42-induced NFkappaB activation at 1 uM after 18 hrs by luciferase reporter gene assay; type: functional, cell-based
In short: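 CHO-NF-κB-luciferase cells at 20,000 cells/well in Opti-MEM, incubated overnight, then treated with compound (1 µM) for 18 h at 37 °C with or without 5 µM Aβ42. Cells lysed in passive lysis buffer, lysate mixed with luciferase substrate, relative light units read on a luminometer.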

CCCCc1sc(-c2ccc(OCCCN(CC)CC)cc2)nc1-c1ccc(Oc2ccc(Cl)cc2)cc1
inhibition [1]: 73.3% | inhibition [2]: 58.9% | IC50 [3]: 1720 nM

CCCCc1nc(-c2ccc(OCCCN(CC)CC)cc2)sc1-c1ccc(Oc2ccc(Cl)cc2)cc1
inhibition [2]: 49.6%

CCCCc1nc(-c2ccc(OCC3CCCN(CC)C3)cc2)sc1-c1ccc(Oc2ccc(Cl)cc2)cc1 (stereo unspecified)
inhibition [2]: 47.7%

CCCCc1sc(-c2ccc(OCCCN3CCN(C)CC3)cc2)nc1-c1ccc(Oc2ccc(Cl)cc2)cc1
inhibition [1]: 64.3% | inhibition [4]: 3.1% | inhibition [2]: 59.2% | IC50 [3]: 1240 nM

CCCCc1sc(-c2ccc(OCCN(CC)CC)cc2)nc1-c1ccc(Oc2ccc(Cl)cc2)cc1
inhibition [4]: 11.3% | inhibition [2]: 55.1% | IC50 [3]: 1580 nM

CCCCc1sc(-c2ccc(Oc3ccc(Cl)cc3)cc2)nc1-c1ccc(OCC2CCCN(CC)C2)cc1 (stereo unspecified)
inhibition [1]: 68.3% | inhibition [2]: 55.9% | IC50 [3]: 1910 nM

CCCCc1sc(-c2ccc(OCCN3CCN(C)CC3)cc2)nc1-c1ccc(Oc2ccc(Cl)cc2)cc1
inhibition [1]: 68.6% | inhibition [4]: 17.2% | inhibition [2]: 54.7% | IC50 [3]: 1210 nM

CCCCc1sc(-c2ccc(Oc3ccc(Cl)cc3)cc2)nc1-c1ccc(OCc2ccccc2)cc1
inhibition [2]: 2.4%

CCCCc1sc(-c2ccc(OCCCN3CCOCC3)cc2)nc1-c1ccc(Oc2ccc(Cl)cc2)cc1
inhibition [2]: 40.6%

CCCCc1sc(-c2ccc(OCCN3CCCCC3)cc2)nc1-c1ccc(Oc2ccc(Cl)cc2)cc1
inhibition [1]: 55.3% | inhibition [4]: 13.5% | inhibition [2]: 60.1% | IC50 [3]: 1040 nM

CCCCc1sc(Nc2ccc(OCCCN(CC)CC)cc2)nc1-c1ccc(Oc2ccc(Cl)cc2)cc1
inhibition [2]: 60.9% | IC50 [3]: 550 nM

CCCCc1sc(-c2ccc(Oc3ccc(Cl)cc3)cc2)nc1-c1ccc(O)cc1
inhibition [2]: 0.2%

CCCCc1sc(-c2ccc(OCCN(C)C)cc2)nc1-c1ccc(Oc2ccc(Cl)cc2)cc1
inhibition [1]: 66.6% | inhibition [4]: 2.1% | inhibition [2]: 51.8% | IC50 [3]: 3180 nM

CCCCc1sc(-c2ccc(OCCCN3CCCCC3)cc2)nc1-c1ccc(Oc2ccc(Cl)cc2)cc1
inhibition [1]: 64.3% | inhibition [4]: 11.7% | inhibition [2]: 59.2% | IC50 [3]: 1840 nM

CCCCc1nc(-c2ccc(Oc3ccc(Cl)cc3)cc2)sc1-c1ccc(OCCCN(CC)CC)cc1
inhibition [1]: 63.5% | inhibition [4]: 10.3% | inhibition [2]: 57.1% | IC50 [3]: 2010 nM

CCCCc1sc(-c2ccc(OCCN3CCCC3)cc2)nc1-c1ccc(Oc2ccc(Cl)cc2)cc1
inhibition [1]: 39.5% | inhibition [4]: 2.5% | inhibition [2]: 64.2% | IC50 [3]: 910 nM

CCCCc1sc(-c2ccc(Oc3ccc(Cl)cc3)cc2)nc1-c1ccc(OCCCN(CC)CC)cc1
inhibition [1]: 71.7% | inhibition [2]: 57% | IC50 [3]: 1120 nM

CCCCc1sc(C(=O)Nc2ccc(OCCCN(CC)CC)cc2)nc1-c1ccc(Oc2ccc(Cl)cc2)cc1
inhibition [2]: 48.1%

CCCCc1sc(-c2ccc(OCCCN(C)C)cc2)nc1-c1ccc(Oc2ccc(Cl)cc2)cc1
inhibition [2]: 46.2%

CCCCc1nc(-c2ccc(Oc3ccc(Cl)cc3)cc2)sc1-c1ccc(OCC2CCCN(CC)C2)cc1 (stereo unspecified)
inhibition [1]: 61.5% | inhibition [4]: 4.9% | inhibition [2]: 53.9% | IC50 [3]: 1140 nM

CCCCc1sc(-c2ccc(OCC3CCCN(CC)C3)cc2)nc1-c1ccc(Oc2ccc(Cl)cc2)cc1 (stereo unspecified)
inhibition [1]: 77.5% | inhibition [4]: 3% | inhibition [2]: 58% | IC50 [3]: 660 nM

CCCCc1sc(-c2ccc(OCCCN3CCCC3)cc2)nc1-c1ccc(Oc2ccc(Cl)cc2)cc1
inhibition [2]: 47.8%

CCCCc1sc(NC(=O)c2ccc(OCCCN(CC)CC)cc2)nc1-c1ccc(Oc2ccc(Cl)cc2)cc1
inhibition [2]: 60.2% | IC50 [3]: 5590 nM

CCCCc1sc(-c2ccc(OCCN3CCOCC3)cc2)nc1-c1ccc(Oc2ccc(Cl)cc2)cc1
inhibition [2]: 22.9%
